Assay results collected from several papers.
USP8: Ubiquitin carboxyl-terminal hydrolase 8 (USP8, Homo sapiens, UniProt P40818)
Nos1: Nitric oxide synthase 1 (Nos1, Rattus norvegicus, UniProt P29476)
PRKCA: Protein kinase C alpha type (PRKCA, Homo sapiens, UniProt P17252)
HDAC8: Histone deacetylase 8 (HDAC8, Homo sapiens, UniProt Q9BY41)

SMILES | target | test | conditions | inhibition
CN(C)C(=O)COC(=O)Cc1ccc(OC(=O)c2ccc(NC(=N)N)cc2)cc1 | USP8 | enzyme activity, inhibitor | 10 µM | 0%
COCc1c(-c2cc3cc(C)cc(OC)c3s2)c2c(N)ncnn2c1CN1CCNC(=O)C1 | Nos1 | enzyme activity, inhibitor | 10 µM | -8%
Cn1cc(-c2cccc(N3CCc4c(sc5c4CC(C)(C)C5)C3=O)c2CO)cc(Nc2ccncn2)c1=O | PRKCA | enzyme activity, inhibitor | 1 µM | 5%
O=C(CNC(=O)c1coc(-c2ccccc2O)n1)Nc1ccccc1 | Histone deacetylase 1 (HDAC1, Homo sapiens, UniProt Q13547) | enzyme activity, inhibitor | 20 µM | 26%
Cn1cc(-c2cc(F)cc(N3CCn4c(cc5c4CCCC5)C3=O)c2CO)cc(Nc2ccc(N3CCN(C4COC4)CC3)cn2)c1=O | Testis-specific serine/threonine-protein kinase 2 (TSSK2, Homo sapiens, UniProt Q96PF2) | enzyme activity, inhibitor | 0.1 µM | 17%
O=c1ccc2ccc3occc3c2o1 | HDAC8 | enzyme activity, inhibitor | 10 µM | 33.9%
CCN(CC)CCCC[C@H](NC(=O)[C@H](CC(C)C)NC(=O)[C@H](C)NC(=O)[C@H](Cc1ccccc1)NC(=O)c1ccc(C(C)(C)C)cc1)C(=O)N[C@@H](CO)C(=O)OC | Mu-type opioid receptor (OPRM1, Homo sapiens, UniProt P35372) | ligand displacement, radioligand | 10 µM | 51%
COc1cc(Nc2ncc(F)c(Nc3ccc4c(n3)NC(=O)C(C)(C)O4)n2)cc(OC)c1OC | Ephrin type-A receptor 6 (EPHA6, Homo sapiens, UniProt Q9UF33) | binding, competition with immobilised ligand | 10 µM | 82%
C#Cc1n[nH]c2c(-c3cn(C(C)c4ccccn4)c(=O)[nH]c3=O)cc(F)cc12 (stereo not shown) | Tyrosine-protein kinase Yes (YES1, Homo sapiens, UniProt P07947) | enzyme activity, inhibitor | 1 µM | -0.2%
CCOC(=O)c1ccc(OC(=O)CCCCCNC(=N)N)cc1 | USP8 | enzyme activity, inhibitor | 10 µM | 0%
c1ccc(C(NCCNC(c2ccccc2)c2ccccc2)c2ccccc2)cc1 | Nos1 | enzyme activity, inhibitor | 10 µM | 6%
N=C(N)c1ccc2cc(OC(=O)c3ccc(N=C(N)N)cc3)ccc2c1 | USP8 | enzyme activity, inhibitor | 10 µM | 5%
C#Cc1n[nH]c2c(-c3cn([C@@H](C)c4ccccc4)c(=O)[nH]c3=O)cc(F)cc12 | PRKCA | enzyme activity, inhibitor | 0.1 µM | 9.6%
COc1c2ccoc2cc2oc(=O)ccc12 | HDAC8 | enzyme activity, inhibitor | 10 µM | 34.4%
C[C@H](C(=O)N[C@H]1COc2ccccc2[C@@H]1S(C)(=O)=O)c1ccc(F)cc1 | Nos1 | enzyme activity, inhibitor | 10 µM | 6%
N#Cc1ccc(NCCNCC(=O)N2N=CCC2C#N)nc1 (stereo not shown) | Dipeptidyl peptidase 8 (Homo sapiens, UniProt Q6V1X1) | enzyme activity, inhibitor | 1 µM | 0%
